# Marks after values point to notes of the source that are not given here.
# Columns and labels:
# Type in all cases: biochemical
# [1] = target: Human mitochondrial RNA polymerase (POLRMT) (Homo sapiens, UniProt O00411); assay: POLRMT primer extension
# In short: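 Reactions contained 200 nM DNA template, 25 nM Atto-425-labelled 12-mer RNA primer and 300 nM human POLRMT. Substrate was 1 mM NTP or 2′-F-NTP, or mixtures from 100:1 to 1:100 (1:1 both 1 mM). Products were resolved by fluorescence anion-exchange HPLC (ex 436/em 485 nm, pH 11 NaBr gradient). Products under 1.0% peak area were called not detected.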
# DNA polymerase β (Pol-β) = DNA polymerase β (Pol-β) (Homo sapiens, UniProt P06746); assay: DNA polymerase inhibition assay, Pol-β; conditions: 1 h, 3H-dTTP incorporation
# In short: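 Reactions contained 25 μM each dATP/dCTP/dGTP, 25 nM TTP plus 1 μCi ³H-TTP, 160 nM template/primer, and serially diluted test nucleotide (0–200 μM). Incubation was 1 h at 37°C. DNA was TCA-precipitated, washed and counted; inhibition was taken from reduced incorporation. ddNTPs served as positive control.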
# DNA polymerase α (Pol-α) = target: T1, DNA polymerase α (Pol-α) (Homo sapiens, UniProt P09884); assay: DNA polymerase inhibition assay, Pol-α; conditions: Pol-α; 1 h, 3H-dTTP incorporation
# T1 sequence (P09884 1-1462): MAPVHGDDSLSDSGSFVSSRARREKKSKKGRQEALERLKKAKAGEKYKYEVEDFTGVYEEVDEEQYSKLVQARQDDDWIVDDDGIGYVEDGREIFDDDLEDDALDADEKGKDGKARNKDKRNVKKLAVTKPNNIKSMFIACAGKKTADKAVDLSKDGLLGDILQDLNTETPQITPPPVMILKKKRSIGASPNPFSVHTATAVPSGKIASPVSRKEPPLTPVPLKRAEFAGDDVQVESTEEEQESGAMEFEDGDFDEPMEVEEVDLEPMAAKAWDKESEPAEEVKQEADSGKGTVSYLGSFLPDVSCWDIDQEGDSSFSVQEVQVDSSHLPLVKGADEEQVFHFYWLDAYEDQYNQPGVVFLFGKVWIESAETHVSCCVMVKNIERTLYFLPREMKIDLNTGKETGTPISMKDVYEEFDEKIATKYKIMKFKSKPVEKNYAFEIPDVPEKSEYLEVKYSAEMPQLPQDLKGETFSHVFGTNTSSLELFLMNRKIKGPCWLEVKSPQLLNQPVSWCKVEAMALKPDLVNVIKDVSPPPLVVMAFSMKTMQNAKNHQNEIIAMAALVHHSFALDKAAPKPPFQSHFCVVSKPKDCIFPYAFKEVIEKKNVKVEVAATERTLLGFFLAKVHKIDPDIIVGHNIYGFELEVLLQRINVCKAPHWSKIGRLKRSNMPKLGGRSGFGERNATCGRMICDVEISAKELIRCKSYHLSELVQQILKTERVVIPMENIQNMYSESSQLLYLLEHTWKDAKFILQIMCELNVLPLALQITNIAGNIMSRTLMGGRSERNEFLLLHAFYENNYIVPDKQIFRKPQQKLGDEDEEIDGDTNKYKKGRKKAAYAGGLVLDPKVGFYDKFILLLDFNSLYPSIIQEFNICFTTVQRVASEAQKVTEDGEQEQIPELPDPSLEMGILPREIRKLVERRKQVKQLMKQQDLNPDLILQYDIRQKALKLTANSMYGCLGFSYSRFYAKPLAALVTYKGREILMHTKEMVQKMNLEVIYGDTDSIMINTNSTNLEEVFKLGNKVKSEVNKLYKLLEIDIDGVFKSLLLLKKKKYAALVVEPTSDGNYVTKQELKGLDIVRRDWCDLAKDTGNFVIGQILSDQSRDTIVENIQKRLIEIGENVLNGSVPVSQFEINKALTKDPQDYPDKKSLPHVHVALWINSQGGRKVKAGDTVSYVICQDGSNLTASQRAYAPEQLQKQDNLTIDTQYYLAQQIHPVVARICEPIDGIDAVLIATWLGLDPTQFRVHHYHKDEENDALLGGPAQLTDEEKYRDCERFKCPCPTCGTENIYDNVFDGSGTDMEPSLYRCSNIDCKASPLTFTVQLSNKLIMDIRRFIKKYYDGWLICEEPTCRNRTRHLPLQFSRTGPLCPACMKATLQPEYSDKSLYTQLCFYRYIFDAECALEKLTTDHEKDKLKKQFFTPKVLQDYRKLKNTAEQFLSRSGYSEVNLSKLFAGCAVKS
# Human mitochondrial RNA polymerase (POLRMT), sequence (O00411 42-1230): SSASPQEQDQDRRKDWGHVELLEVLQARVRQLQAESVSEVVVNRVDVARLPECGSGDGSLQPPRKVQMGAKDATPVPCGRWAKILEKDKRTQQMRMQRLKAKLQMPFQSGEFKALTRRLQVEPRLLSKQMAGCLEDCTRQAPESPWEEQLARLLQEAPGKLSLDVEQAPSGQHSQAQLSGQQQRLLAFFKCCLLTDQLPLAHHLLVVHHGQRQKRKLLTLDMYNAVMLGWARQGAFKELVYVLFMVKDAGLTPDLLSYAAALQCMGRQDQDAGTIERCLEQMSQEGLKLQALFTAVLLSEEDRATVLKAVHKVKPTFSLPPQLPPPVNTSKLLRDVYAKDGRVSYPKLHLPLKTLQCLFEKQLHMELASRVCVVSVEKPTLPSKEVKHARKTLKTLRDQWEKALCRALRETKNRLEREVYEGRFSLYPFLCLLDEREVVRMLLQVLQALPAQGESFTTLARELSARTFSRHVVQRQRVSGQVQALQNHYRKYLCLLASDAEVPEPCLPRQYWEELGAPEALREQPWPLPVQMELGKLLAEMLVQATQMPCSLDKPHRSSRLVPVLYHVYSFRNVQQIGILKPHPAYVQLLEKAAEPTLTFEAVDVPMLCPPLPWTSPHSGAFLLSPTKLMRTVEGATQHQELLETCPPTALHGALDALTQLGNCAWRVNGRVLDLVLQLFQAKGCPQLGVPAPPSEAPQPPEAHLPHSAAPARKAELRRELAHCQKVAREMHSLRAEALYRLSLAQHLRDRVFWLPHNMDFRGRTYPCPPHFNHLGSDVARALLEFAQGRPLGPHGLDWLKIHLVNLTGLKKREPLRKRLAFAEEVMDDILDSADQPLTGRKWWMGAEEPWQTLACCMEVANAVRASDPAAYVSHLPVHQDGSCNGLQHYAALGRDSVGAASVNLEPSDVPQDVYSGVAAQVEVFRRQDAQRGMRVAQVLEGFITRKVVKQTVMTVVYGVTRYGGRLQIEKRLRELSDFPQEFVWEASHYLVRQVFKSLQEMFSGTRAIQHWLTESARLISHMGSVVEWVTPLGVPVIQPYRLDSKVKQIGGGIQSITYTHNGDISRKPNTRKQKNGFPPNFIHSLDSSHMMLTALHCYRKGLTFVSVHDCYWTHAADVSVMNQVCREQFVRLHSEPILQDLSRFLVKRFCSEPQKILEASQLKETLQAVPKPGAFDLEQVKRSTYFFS
SMILES,% 2′-F product ([1]; F only),% Native product ([1]; Native only (no 2′-F-NTP)),% 2′-F product ([1]; Native:F ratio 1:1),% Native product ([1]; Native:F ratio 1:1),% 2′-F product ([1]; Native:F ratio 1:10),% Native product ([1]; Native:F ratio 1:10),% 2′-F product ([1]; Native:F ratio 1:100),% Native product ([1]; Native:F ratio 1:100),IC50 (DNA polymerase β (Pol-β)) [µM],IC90 (DNA polymerase β (Pol-β)) [µM],IC50 (DNA polymerase α (Pol-α)) [µM],IC90 (DNA polymerase α (Pol-α)) [µM]
Nc1ncnc2c1ncn2[C@@H]1O[C@H](COP(=O)(O)OP(=O)(O)OP(=O)(O)O)[C@@H](O)[C@H]1F [2′-F-ATP],42.6^a %,69.2^a %,ND (not detected (integration peak area <1.0%)),67.8^a %,ND (not detected (integration peak area <1.0%)),63.5^a %,ND (not detected (integration peak area <1.0%)),51.4^a %,175,> 200,> 200,> 200
Nc1ccn([C@@H]2O[C@H](COP(=O)(O)OP(=O)(O)OP(=O)(O)O)[C@@H](O)[C@H]2F)c(=O)n1 [2′-F-CTP],58.7^a %,48.8^a %,ND (not detected (integration peak area <1.0%)),39.3^a %,ND (not detected (integration peak area <1.0%)),43.7^a %,9.1^b %,37.0^b %,> 200,> 200,> 200,> 200
Nc1nc2c(ncn2[C@@H]2O[C@H](COP(=O)(O)OP(=O)(O)OP(=O)(O)O)[C@@H](O)[C@H]2F)c(=O)[nH]1 [2′-F-GTP],78.9^a %,95.0^a %,ND (not detected (integration peak area <1.0%)),96.4^a %,ND (not detected (integration peak area <1.0%)),83.4^a %,8.9^b %,69.2^b %,> 200,> 200,> 200,> 200
O=c1ccn([C@@H]2O[C@H](COP(=O)(O)OP(=O)(O)OP(=O)(O)O)[C@@H](O)[C@H]2F)c(=O)[nH]1 [2′-F-UTP],31.8^a %,40.8^a %,ND (not detected (integration peak area <1.0%)),32^a %,ND (not detected (integration peak area <1.0%)),45.3^a %,ND (not detected (integration peak area <1.0%)),35.6^a %,91.6,> 200,> 200,> 200
"O=c1[nH]c(=O)n([C@@H]2O[C@H](COP(=O)(O)OP(=O)(O)OP(=O)(O)O)[C@@H](O)[C@@H]2F)cc1I [FIAU-TP, fialuridine triphosphate, reference compound]",21.0^a %,34.6^a %,ND (not detected (integration peak area <1.0%)),25.1^a %,ND (not detected (integration peak area <1.0%)),25.4^a %,1.1^b %,24.10^b %,0.37,5.56,0.27,13.7

# From article PMC6468299 (Nucleic Acids Research, 2019)
